# Laboratory results from ChEMBL document CHEMBL1127395, “Synthesis and antimicrobial activity of novel 3-[(aminopyrimidiniumyl)thio]methyl cephalosporins” (1994).
# How the values were obtained:
# Enterobacter cloacae = assay: In vitro minimum inhibitory concentration for Enterobacter cloacae (ATCC-27508) by agar dilution method; type: functional
# Procedure, shortened: (§1)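 Two-fold serial dilutions of each compound dispersed in Mueller-Hinton agar; plates spot-inoculated with 2 μL of standard test strain at 10^7 CFU/mL, incubated 37 °C for 20 h; MIC read as lowest concentration inhibiting growth.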
# Pseudomonas aeruginosa [1] = assay: In vitro minimum inhibitory concentration for Pseudomonas aeruginosa (ATCC 10145) by agar dilution method; type: functional; procedure, shortened: as §1
# Klebsiella pneumoniae = assay: In vitro minimum inhibitory concentration for Klebsiella pneumoniae (ATCC-10031) by agar dilution method; type: functional
# Escherichia coli = assay: In vitro minimum inhibitory concentration for Escherichia coli (ATCC-10536) by agar dilution method; type: functional; procedure, shortened: as §1
# Citrobacter freundii = assay: In vitro minimum inhibitory concentration for Citrobacter freundii (ATCC-8090) by agar dilution method; type: functional; procedure, shortened: as §1
# Staphylococcus aureus = assay: In vitro minimum inhibitory concentration for Staphylococcus aureus (ATCC 6538p) by agar dilution method; type: functional; procedure, shortened: as §1
# Proteus vulgaris = assay: In vitro minimum inhibitory concentration for Proteus vulgaris (ATCC-6059) by agar dilution method; type: functional; procedure, shortened: as §1
# Klebsiella aerogenes = assay: In vitro minimum inhibitory concentration for Enterobacter aerogenes (ATCC-29751) by agar dilution method; type: functional; procedure, shortened: as §1
# Serratia marcescens = assay: In vitro minimum inhibitory concentration for Serratia marcescens (ATCC-27117) by agar dilution method; type: functional; procedure, shortened: as §1
# [2] = tested on: Staphylococcus epidermidis; assay: In vitro minimum inhibitory concentration for Staphylococcus epidermidis (ATCC-12228) by agar dilution method; type: functional; procedure, shortened: as §1
# Pseudomonas aeruginosa [3] = assay: In vitro minimum inhibitory concentration for Pseudomonas aeruginosa (ATCC-27853) by agar dilution method; type: functional; procedure, shortened: as §1
# Salmonella typhimurium = assay: In vitro minimum inhibitory concentration for Salmonella Typhimurium (ATCC-14028) by agar dilution method; type: functional, Salmonella enterica subsp. enterica serovar Typhimurium; procedure, shortened: as §1
# [4] = Enterobacter cloacae, read-out: MIC
# [5] = Klebsiella pneumoniae, read-out: MIC
# [6] = Escherichia coli, read-out: MIC
# [7] = Citrobacter freundii, read-out: MIC
# [8] = Staphylococcus aureus, ATCC 6538p, read-out: MIC
# [9] = Proteus vulgaris, read-out: MIC
# [10] = Klebsiella aerogenes, read-out: MIC
# [11] = Serratia marcescens, read-out: MIC
# [12] = Staphylococcus epidermidis, read-out: MIC
# [13] = Pseudomonas aeruginosa, read-out: MIC
# [14] = Salmonella enterica, read-out: MIC
SMILES,MIC (Enterobacter cloacae; [4]) [µg/mL],MIC (Pseudomonas aeruginosa [1]) [µg/mL],MIC (Klebsiella pneumoniae; [5]) [µg/mL],MIC (Escherichia coli; [6]) [µg/mL],MIC (Citrobacter freundii; [7]) [µg/mL],MIC (Staphylococcus aureus; [8]) [µg/mL],MIC (Proteus vulgaris; [9]) [µg/mL],MIC (Klebsiella aerogenes; [10]) [µg/mL],MIC (Serratia marcescens; [11]) [µg/mL],"MIC [2, 12] [µg/mL]",MIC (Pseudomonas aeruginosa [3]; [13]) [µg/mL],MIC (Salmonella typhimurium; [14]) [µg/mL],further results
Cn1cc[n+]2c(SCC3=C(C(=O)[O-])N4C(=O)C(NC(=O)/C(=N\OC(C)(C)C(=O)O)c5cnc(N)s5)C4SC3)nc(N3CCOCC3)cc12 (stereo not given),0.06,8,0.25,0.25,0.5,8,0.25,8,0.5,2,4,0.5,
CC(C)(O/N=C(\C(=O)NC1C(=O)N2C(C(=O)[O-])=C(CSc3nc(N)c4c([n+]3N)CCC4)CSC12)c1cnc(N)s1)C(=O)O (stereo not given),0.02,2,0.06,0.06,0.03,4,0.06,0.25,0.13,2,2,0.13,
CCCC[n+]1c(N)cc(N)nc1SCC1=C(C(=O)[O-])N2C(=O)C(NC(=O)/C(=N\OC(C)(C)C(=O)O)c3cnc(N)s3)C2SC1 (stereo not given),0.03,4,0.06,0.13,0.13,2,0.25,1,0.5,1,4,0.5,
CC(C)(O/N=C(\C(=O)NC1C(=O)N2C(C(=O)O)=C(CSc3nccc(O)n3)CSC12)c1cnc(N)s1)C(=O)O (stereo not given),4,> 128,8,8,8,> 128,2,32,16,> 128,> 128,64,
Cc1cc(C)[n+](C)c(SCC2=C(C(=O)[O-])N3C(=O)C(NC(=O)/C(=N\OC(C)(C)C(=O)O)c4cnc(N)s4)C3SC2)n1 (stereo not given),0.06,4,0.13,0.13,0.25,8,0.06,4,0.25,8,4,0.5,
C[n+]1ccc(N)nc1SCC1=C(C(=O)[O-])N2C(=O)C(NC(=O)/C(=N\OC(C)(C)C(=O)O)c3cnc(N)s3)C2SC1 (stereo not given),< 0.008,2,0.03,0.03,0.03,4,0.06,1,0.06,2,1,0.13,
CC[n+]1c(N)cc(N)nc1SCC1=C(C(=O)[O-])N2C(=O)C(NC(=O)/C(=N\OC(C)(C)C(=O)O)c3cnc(N)s3)C2SC1 (stereo not given),0.03,2,0.06,0.06,0.13,2,0.03,2,0.13,1,1,0.25,
Cn1c(O)c[n+]2c(SCC3=C(C(=O)[O-])N4C(=O)C(NC(=O)/C(=N\OC(C)(C)C(=O)O)c5cnc(N)s5)C4SC3)nc(N)cc12 (stereo not given),0.03,4,0.13,0.13,0.25,16,0.06,4,0.5,4,4,0.5,
Cc1cc(C)nc(SCC2=C(C(=O)O)N3C(=O)C(NC(=O)/C(=N\OC(C)(C)C(=O)O)c4cnc(N)s4)C3SC2)n1 (stereo not given),0.5,64,0.5,0.5,0.5,32,0.25,8,2,8,32,4,
CCn1cc[n+]2c(SCC3=C(C(=O)[O-])N4C(=O)C(NC(=O)/C(=N\OC(C)(C)C(=O)O)c5cnc(N)s5)C4SC3)nc(N)cc12 (stereo not given),0.02,4,0.06,0.06,0.06,4,0.06,2,0.13,2,2,0.13,
Cc1c(N)nc(SCC2=C(C(=O)[O-])N3C(=O)C(NC(=O)/C(=N\OC(C)(C)C(=O)O)c4cnc(N)s4)C3SC2)[n+]2nc(C)n(C)c12 (stereo not given),0.03,8,0.13,0.25,0.13,8,0.13,1,0.5,2,4,0.25,
CN[n+]1c(N)cc(N)nc1SCC1=C(C(=O)[O-])N2C(=O)C(NC(=O)/C(=N\OC(C)(C)C(=O)O)c3cnc(N)s3)C2SC1 (stereo not given),0.13,8,0.25,0.5,0.5,32,0.03,16,1,16,8,1,
CC(C)(O/N=C(\C(=O)NC1C(=O)N2C(C(=O)O)=C(CSc3nc(N)cc(N)n3)CSC12)c1cnc(N)s1)C(=O)O (stereo not given),0.25,4,0.25,0.25,1,32,0.031,2,0.5,8,2,0.5,
CC(C)(O/N=C(\C(=O)NC1C(=O)N2C(C(=O)O)=C(CSc3nc(O)cc(O)n3)CSC12)c1cnc(N)s1)C(=O)O (stereo not given),1,32,2,4,8,> 128,0.25,32,4,> 128,32,8,
CC(C)(O/N=C(\C(=O)NC1C(=O)N2C(C(=O)[O-])=C(CSc3nc(N)cc[n+]3N)CSC12)c1cnc(N)s1)C(=O)O (stereo not given),0.02,2,0.03,0.06,0.03,8,0.03,0.5,0.13,2,1,0.13,
CC(C)(O/N=C(\C(=O)NC1C(=O)N2C(C(=O)[O-])=C(CSc3nc(N)cc(N)[n+]3C3CC3)CSC12)c1cnc(N)s1)C(=O)O (stereo not given),0.03,4,0.06,0.13,0.13,4,0.13,2,0.25,2,2,0.5,
C[n+]1cc(Cc2ccccc2)c(N)nc1SCC1=C(C(=O)[O-])N2C(=O)C(NC(=O)/C(=N\OC(C)(C)C(=O)O)c3cnc(N)s3)C2SC1 (stereo not given),0.03,16,0.06,0.25,0.06,8,0.5,1,0.5,2,8,0.5,
Cc1ccc(-[n+]2c(N)cc(N)nc2SCC2=C(C(=O)[O-])N3C(=O)C(NC(=O)/C(=N\OC(C)(C)C(=O)O)c4cnc(N)s4)C3SC2)c(C)c1 (stereo not given),0.13,8,0.13,0.5,2,4,0.25,2,2,2,2,2,
CC(C)(O/N=C(\C(=O)NC1C(=O)N2C(C(=O)O)=C(CSc3ncccn3)CSC12)c1cnc(N)s1)C(=O)O (stereo not given),0.5,32,0.5,1,1,16,0.063,16,2,8,16,2,
C[n+]1c(N)cc(N)nc1SCC1=C(C(=O)[O-])N2C(=O)C(NC(=O)/C(=N\OC(C)(C)C(=O)O)c3cnc(N)s3)C2SC1 (stereo in doubt; 23),,,,,,,,,,,,,MIC (Enterobacter cloacae): 0.06 µg/mL; MIC (Klebsiella pneumoniae): 0.06 µg/mL; MIC (Escherichia coli): 0.06 µg/mL; MIC (Citrobacter freundii): 0.13 µg/mL; MIC (Staphylococcus aureus): 4 µg/mL; MIC (Proteus vulgaris): 0.06 µg/mL; MIC (Klebsiella aerogenes): 2 µg/mL; MIC (Serratia marcescens): 0.13 µg/mL; MIC [2]: 2 µg/mL; MIC (Pseudomonas aeruginosa [3]): 2 µg/mL; MIC (Salmonella typhimurium): 0.25 µg/mL
CC(C)(O/N=C(\C(=O)N[C@@H]1C(=O)N2C(C(=O)[O-])=C(C[n+]3ccccc3)CS[C@H]12)c1csc(N)n1)C(=O)O [CEFTAZIDIME],0.03,2,,0.06,0.13,8,0.06,4,0.13,4,1,0.25,
